UHRF1 binding – blocks human UHRF1 binding to methylated DNA; Q96T88; UHRF1 binding to methylated oligo, TR-FRET; inhibition, % at 4.4 µM; 370,000 tested, 0.75% active; AID 687016; in the data active means inhibition above about 21%;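 further: UHRF1 SRA domain binding a hemimethylated CpG hairpin DNA probe; 0% = median of test compound wells and 100% = reference inhibitor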
MBD2 inh – inhibitors of human MBD2 binding to methylated oligonucleotide; TR-FRET; inhibition, % at 4.4 µM; 370,000 tested, 0.31% active; AID 686964; in the data active means inhibition above about 13%
Target sequence (Q9UBB5 whole entry, looked up): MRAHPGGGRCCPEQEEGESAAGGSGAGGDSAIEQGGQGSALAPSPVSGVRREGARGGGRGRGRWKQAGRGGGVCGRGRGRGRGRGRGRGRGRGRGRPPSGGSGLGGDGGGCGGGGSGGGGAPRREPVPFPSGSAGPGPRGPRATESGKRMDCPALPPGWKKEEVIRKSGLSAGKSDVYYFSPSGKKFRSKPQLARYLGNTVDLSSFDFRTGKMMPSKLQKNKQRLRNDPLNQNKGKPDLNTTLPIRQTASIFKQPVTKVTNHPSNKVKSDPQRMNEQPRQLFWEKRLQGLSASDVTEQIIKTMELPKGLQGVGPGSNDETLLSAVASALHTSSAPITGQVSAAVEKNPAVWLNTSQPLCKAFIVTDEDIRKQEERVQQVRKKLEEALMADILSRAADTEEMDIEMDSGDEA
Rin1 Abl inh – blocks binding of human Rin1 to Abl; inhibition, % at 7.35 µM; 360,000 tested, 0.4% active; P00519+Q13671; TR-FRET Rin1/Abl binding, biochemical; in the data active means inhibition above about 5%, passing the limit was not always enough
TDP2 absorb – TDP2 (human) inhibition, absorbance primary screen; recombinant TDP2, T5PNP hydrolysis, p-nitrophenol absorbance 415 nm; inhibition, % at 12.8 µM; AID 720702; 370,000 tested, 0.34% active; O95551;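 active means inhibition above the mean of all tested compounds plus 3 SD, set per campaign, cut at about 25% in these data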;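 further: 0% = DMSO with enzyme and 100% = buffer with substrate but no TDP2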
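Assay system: Recombinant human TDP2 | Quantity: 120 nM TDP2 per well | Incubation: 2 h at 37 °C | Signal: Epi absorbance | Evaluation: Percent inhibition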
LEDGF integ inh – blocks HIV-1 LEDGF/p75-dependent DNA integration; TR-FRET IN-LEDGF/p75 DNA integration, Eu/Cy5; 370,000 tested, 0.64% active; inhibition, % at 3.7 µM; AID 743269;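 active means inhibition above the screen-wide mean plus 3 SD, cut at about 13% in these data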;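 further: signal is the Cy5 over europium emission ratio at 671 and 618 nm; 0% = plate median of compound wells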
IN multimer act – counter-screen for LEDGF/p75 integration inhibitors: HIV-1 integrase multimerization activators; shares compounds with LEDGF integ inh; AID 1053131; 2,000 tested, 17% active; activation, % at 7.7 µM; TR-FRET HIV-1 integrase multimerization, biochemical; in the data active means activation above about 8.9%
TR-FRET interf – TR-FRET optical interference, LEDGF/p75 integration counter-screen | 2,000 tested, under 10 active | TR-FRET optical interference counterscreen, HIV-1 IN multimerization | inhibition, % at 7.7 µM | shares compounds with LEDGF integ inh;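 active means inhibition above the mean over all tested compounds plus 3 SD, which no compound reached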;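 further: 0% = integrase with antibodies and DMSO and 100% = antibodies without integrase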
IN-LEDGF confirm – confirmation of HIV-1 LEDGF/p75-dependent integration inhibitors; TR-FRET LEDGF/p75-dependent HIV-1 integration, biochemical; 2,000 tested, 36% active; inhibition, % at 3.7 µM; shares compounds with LEDGF integ inh; in the data active means inhibition above about 14%
* hit, by the source's call; . = no result given. Hits are enriched below; roughly 1.9% of the tested compounds scored in any of these assays.

SMILES | UHRF1 binding | MBD2 inh | Rin1 Abl inh | TDP2 absorb | LEDGF integ inh | IN multimer act | TR-FRET interf | IN-LEDGF confirm
Brc1ccc(-c2nnc3c4ccccc4nc(N4CCOCC4)n23)cc1 | 0.4 | 4.3 | -2.2 | 4.7 | -2.9 | . | . | .
CCS(=O)(=O)N1CCC(C(=O)Oc2ccccc2OC)CC1 | -0.6 | -6.9 | -3.0 | 9.1 | 21.7* | 1.1 | -5.5 | 1.8
COc1c(NC=O)c2c(c([N+](=O)[O-])c1OC)C(=O)OC2 | 4.4 | -5.4 | -1.9 | -15.8 | 13.7* | 0.0 | -0.1 | -0.9
O=C(/C=C/c1ccco1)Nc1nc(-c2ccccn2)cs1 | 4.4 | 3.2 | 2.5 | -2.8 | 15.7* | 2.8 | -14.0 | 16.4*
CC(Sc1nc2sc3c(c2c(=O)n1-c1ccccc1)CCCC3)C(=O)O (configuration not stated) | 5.9 | -1.8 | -4.9 | -9.2 | 1.6 | . | . | .
COc1ccccc1CCn1cnc(-c2ccc(OC)c(OC)c2)c1CC(C)C | 1.4 | 3.1 | . | -4.1 | 0.7 | . | . | .
COc1ccc(NC(=S)N2CCC(NC(=O)c3ccc(OC)cc3)CC2)cc1 | -2.1 | 0.9 | 0.6 | 5.1 | 26.6* | -1.5 | 7.5 | -0.4
CCOc1ccc(CCNC(=O)c2cc3sccc3n2Cc2cccc(C)c2)cc1OCC | -0.2 | 2.4 | . | 4.7 | -0.1 | . | . | .
CC(=O)NC(C)(c1ccccc1)c1nc(-c2cccc(C#N)c2)cs1 (configuration not stated) | -3.6 | -3.8 | -3.2 | 1.6 | 14.2* | -0.6 | 2.9 | -3.3
Cc1cc(SCc2ccccc2)nc(=O)[nH]1 | 1.3 | 1.9 | 4.8 | -5.5 | -2.1 | . | . | .
CCN(CC)C(=O)CSc1nnc(-c2ccccn2)n1C | 2.9 | 5.6 | . | 3.8 | 3.4 | . | . | .
O=C(OCc1cc(=O)n2ccsc2n1)c1ccccc1O | 0.4 | 1.6 | 4.5 | 4.1 | -2.9 | . | . | .
COc1ccc(S[C@]2(C(=O)N3CCCC3)CC(=O)N(C(=O)c3ccccc3)[C@@H]2c2ccc(OC)cc2)cc1 | 5.9 | -4.1 | . | -18.5 | 2.0 | . | . | .
O=C(O)c1cc(-c2ccccc2)nc(-c2ccccc2)c1 | 1.2 | 1.9 | -1.2 | -4.1 | 14.6* | 1.1 | -5.5 | -9.9
Cc1cc(NC(=O)CSc2nnc(-c3ccncc3)n2Cc2ccccc2)n(-c2ccccc2)n1 | 2.4 | 2.1 | 0.0 | 7.7 | 70.2* | -0.3 | 1.6 | -4.4
COCC(=O)N1CCC(Oc2ccc(C(=O)N3CCCCCC3)cc2)CC1 | 0.7 | 2.0 | -3.6 | -1.4 | 28.2* | -0.7 | 3.6 | 0.4
CCN1CCN(c2cc(C)c3cc(NC(=S)N4CCN(c5ccccc5)CC4)ccc3n2)CC1 | -3.6 | -7.5 | -5.0 | -12.7 | 4.8 | . | . | .
Cc1c(-c2cccc(Cl)c2)nc2ccccc2c1C(=O)NC1CC1 | 3.1 | 0.1 | -4.3 | -3.7 | 21.0* | 0.0 | 0.0 | -3.2
CC(C)CSc1nnc(-c2ccco2)n1C | 1.2 | 4.6 | . | -4.2 | 23.4* | -2.5 | 12.9 | -0.3
COc1ccccc1OCC(=O)N/N=C/C=C/c1ccc([N+](=O)[O-])o1 | 35.0* | 8.7 | 1.2 | -17.2 | 37.8* | 11.2* | -56.6 | 46.0*
CC(=O)Nc1c(C(=O)Nc2ccc3c(c2)OCO3)oc2ccccc12 | -1.0 | -2.1 | 2.1 | -15.8 | -6.3 | . | . | .
Cc1cc(/C=C2\SC(=S)NC2=O)c(C)[nH]1 | 4.1 | -0.1 | 5.9 | 3.9 | 33.9* | 12.0* | -42.6 | 10.0
CCOCCCNC(=O)c1cc(-c2cccnc2)nc2ccc(S(=O)(=O)N3CCC(C)CC3)cc12 | . | . | 4.6 | . | . | . | . | .
Oc1ccc(N=Cc2ccc(OCc3ccccc3)cc2)cc1 | 7.9 | -2.6 | -2.1 | 22.6 | 34.3* | 21.9* | -77.6 | 35.2*
O=S1(=O)CC2c3ccccc3CCN2CN1Cc1ccc(F)cc1 (configuration not stated) | -0.3 | -2.9 | . | 6.2 | 2.5 | . | . | .
SMILES | UHRF1 binding | MBD2 inh | Rin1 Abl inh | TDP2 absorb | LEDGF integ inh | IN multimer act | TR-FRET interf | IN-LEDGF confirm
CCc1nnc(NC(=O)CSc2nc3[nH]c(=O)cc(O)c3s2)s1 | -1.7 | -4.0 | -2.0 | -1.7 | 0.7 | . | . | .
O=C(COC(=O)c1n[nH]c(=O)c2ccccc12)Nc1ccccc1F | -0.9 | -2.9 | 0.3 | 8.6 | 14.3* | 0.3 | -1.7 | -1.2
O=C(CCCSc1ccccc1)Nc1nc(-c2ccco2)c(-c2ccco2)s1 | 2.7 | 3.6 | 2.0 | -4.0 | 19.5* | 3.5 | -12.8 | 13.0
COc1ccc(-n2c(COc3ccccc3)nnc2SCC(=O)Nc2ccc(OCc3ccccc3)cc2)cc1 | 3.1 | 7.7 | . | -8.6 | -0.2 | . | . | .
O=C(O)C(c1ccccc1)N1C(=O)/C(=C\c2ccc(O)c(O)c2)SC1=S (configuration not stated) | 1.1 | -1.9 | 0.8 | -5.7 | 23.0* | 8.1 | -40.8 | 51.0*
Cc1[nH]n(-c2ccccc2)c(=O)c1C(c1ccccc1C(=O)O)c1c(C)[nH]n(-c2ccccc2)c1=O | -0.7 | 1.8 | -4.0 | 1.7 | -1.7 | . | . | .
CN(C)c1ccc(N/C=C/C(=O)c2ccccc2)cc1 | 2.6 | -3.4 | 3.1 | 12.0 | 14.8* | 4.8 | -24.3 | 4.7
C[C@@H]1CCN(C2CC2)S(=O)(=O)c2c(cccc2N2CC[C@H](N(C)C)C2)O1 | 3.1 | -1.8 | . | -9.8 | 0.3 | . | . | .
Fc1ccc(CNc2ncccn2)cc1 | 1.8 | -2.2 | 1.6 | 3.5 | 13.8* | 1.9 | -9.3 | -5.0
O=S(=O)(c1cccc(Cn2nnc(-c3ccccc3)n2)c1)N1CCOCC1 | 5.5 | 0.5 | -0.8 | -0.4 | -1.0 | . | . | .
CCCC1CCC2(CCCN2CCOC(=O)Nc2ccccc2C)CC1 (configuration not stated) | 1.9 | 3.4 | . | 1.6 | 0.3 | . | . | .
COC1=C[C@H](C(=O)NCc2ccc(Br)cc2)C(C)C(c2ccccc2)CC1=O (some centres not stated) | -2.4 | 2.6 | . | 5.3 | -2.9 | . | . | .
CC(C)(C)OC(=O)NC1CCN(c2nc(-c3ccc(Br)cc3)cs2)CC1 | -0.3 | -2.0 | . | 2.7 | -2.6 | . | . | .
O=C(CN1CCN(Cc2ccccc2Cl)CC1)N/N=C\c1ccccc1F | -2.1 | -4.2 | . | -5.1 | 5.5 | . | . | .
O=C1CCC(=O)N1c1ccc(NCCc2cccc(F)c2)c([N+](=O)[O-])c1 | 0.1 | 0.2 | -7.3 | -13.4 | 2.0 | . | . | .
CC1(C)N([O-])C(c2cccs2)=C[N+]1=O | 1.1 | -2.7 | 2.3 | -7.8 | 24.2* | 1.1 | -5.7 | 29.0*
COC(=O)c1ccc2nc(-c3ccc(OC)c(OC)c3)c(Cc3ccsc3)n2c1 | 18.8 | 8.5 | 3.0 | -5.4 | 6.4 | . | . | .
